Data on three compounds can be found in ChEMBL document CHEMBL1149047, “New teleocidin-related metabolites, (-)-7-geranylindolactam V and blastmycetin F, from Streptoverticillium blastmyceticum” (J Nat Prod, 1994).

Molecules are shown by their SMILES.

The test system of data set [1] is HeLa. In words: Tumor promoter activity in human HeLa cells assessed as enhancement of incorporation of 32Pi into phospholipid per mg of protein at 1 nM. The note with it: 0.001 µM. Format: ADME, cell-based. The method in brief: (§1)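 HeLa cells treated with compound in 0.2% DMSO (vehicle control). Radioactive inorganic phosphate (32Pi) uptake into phospholipids measured by a previously reported method with slight modifications. Results given as cpm per mg protein relative to the DMSO control, with standard deviation. Compound tested at 10^-10 to 10^-7 M.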

The test system of data set [2] is HeLa. In words: Tumor promoter activity in human HeLa cells assessed as enhancement of incorporation of 32Pi into phospholipid per mg of protein at 0.1 nM. In kind it is ADME, cell-based. The note with it: 0.0001 µM. The essentials:
as §1

Data set [3] relates to HeLa. The data set is described as follows: Tumor promoter activity in human HeLa cells assessed as enhancement of incorporation of 32Pi into phospholipid per mg of protein at 0.1 uM. In kind it is ADME, cell-based. The method in brief:
as §1

In data set [4] the test system is HeLa. The data set is described as follows: Tumor promoter activity in human HeLa cells assessed as enhancement of incorporation of 32Pi into phospholipid per mg of protein at 10 nM. Format: ADME, cell-based. The note with it: 0.01 µM. The essentials: as §1
Data set [5] is described as follows: Displacement of [3H]TPA from phorbol ester receptor in ICR mouse epidermal particulate. The essentials: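 Competition for specific [3H]-TPA binding to a particulate fraction from dorsal epidermis of female ICR mice, by the cold Me2CO filter method with slight modifications. IC50 (concentration giving 50% inhibition) found by probit analysis. Because IC50 drifts between particulate preparations, all compounds were run together on one fraction. Value reported as log 1/M.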

For `C=C[C@](C)(CCC=C(C)C)c1ccc2c3c(c[nH]c13)C[C@@H](CO)NC(=O)[C@H](C(C)C)N2C`, the relative 32Pi incorporation in the data set on HeLa [1] is 1.57; in the data set with HeLa [2] it was 1.05; with HeLa [3], 8.36; in the data set with HeLa [4], 4.59.
Regarding `C=C[C@@]1(C)CC[C@](C)(C(C)C)c2cc3c4c(c[nH]c4c21)C[C@@H](CO)NC(=O)[C@H](C(C)C)N3C`, the relative 32Pi incorporation in the data set with HeLa [1] is 1.82; with HeLa [2] it was 1.19; in the data set with HeLa [3], 7.46; in the data set on HeLa [4] it was 6.72.
For orientation: pIC50 means −log10 of the IC50, conventionally taken in molar units. Higher therefore signals a small IC50. For `CC(C)=CCC/C(C)=C/Cc1ccc2c3c(c[nH]c13)C[C@@H](CO)NC(=O)[C@H](C(C)C)N2C`, the relative 32Pi incorporation turned out to be 1.41 in the data set with HeLa [1], 0.97 with HeLa [2], 6.64 with HeLa [3] and 2.61 in the data set with HeLa [4]. This compound returned a pIC50 in data set [5] of 8.05.
